Assay results taken from ChEMBL document CHEMBL1147968, “Novel lbeta-methylcarbapenems having cyclic sulfonamide moieties: synthesis and evaluation of in vitro antibacterial activity” (2007).
≈ marks a conversion by molar mass, not a printed value.

What was measured:
Assay type in all cases: functional
[1] = test system: Staphylococcus aureus; assay: Antibacterial activity against Staphylococcus aureus 1218 after 18 to 24 hrs by agar dilution method
Summary of the method: (§1)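 MICs were determined by agar dilution on test agar. An overnight tryptosoy broth culture was diluted in the same broth to about 10⁶ cells/mL and spotted with an inoculating device onto agar containing serial twofold dilutions of compound. Plates were incubated at 37 °C for 18–20 h, and the MIC was the lowest concentration with no visible growth.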

[2] = test system: Staphylococcus; assay: Antibacterial activity against coagulase negative Staphylococcus after 18 to 24 hrs by agar dilution method
Summary of the method: (§2)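 Agar dilution on test agar holding serial twofold dilutions of compound. Overnight tryptosoy broth cultures were diluted in the same broth to about 10⁶ cells/mL and spotted with an inoculating device. Plates were incubated at 37 °C for 18–20 h.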

[3] = test system: Enterococcus faecalis; assay: Antibacterial activity against Enterococcus faecalis 2347 after 18 to 24 hrs by agar dilution method; summary of the method: as §1
[4] = test system: Streptococcus pyogenes; assay: Antibacterial activity against Streptococcus pyogenes 9889 after 18 to 24 hrs by agar dilution method; summary of the method: as §2
[5] = test system: Streptococcus agalactiae; assay: Antibacterial activity against Streptococcus agalactiae 32 after 18 to 24 hrs by agar dilution method; summary of the method: as §1
[6] = test system: Streptococcus pneumoniae; assay: Antibacterial activity against Streptococcus pneumoniae 0025 after 18 to 24 hrs by agar dilution method; summary of the method: as §1
[7] = test system: Haemophilus influenzae; assay: Antibacterial activity against Haemophilus influenzae 1210 after 18 to 24 hrs by agar dilution method; summary of the method: as §1
[8] = test system: Escherichia coli; assay: Antibacterial activity against Escherichia coli 04 after 18 to 24 hrs by agar dilution method; summary of the method: as §1
[9] = test system: Klebsiella pneumoniae; assay: Antibacterial activity against Klebsiella pneumoniae 523 after 18 to 24 hrs by agar dilution method; summary of the method: as §1
[10] = test system: Citrobacter freundii; assay: Antibacterial activity against Citrobacter freundii 323 after 18 to 24 hrs by agar dilution method; summary of the method: as §1
[11] = test system: Enterobacter cloacae; assay: Antibacterial activity against Enterobacter cloacae 34 after 18 to 24 hrs by agar dilution method; summary of the method: as §1
[12] = test system: Serratia marcescens; assay: Antibacterial activity against Serratia marcescens 3349 after 18 to 24 hrs by agar dilution method; summary of the method: as §1
[13] = test system: Acinetobacter baumannii; assay: Antibacterial activity against Acinetobacter baumannii 2289 after 18 to 24 hrs by agar dilution method; summary of the method: as §1
[14] = test system: Pseudomonas aeruginosa; assay: Antibacterial activity against Pseudomonas aeruginosa 5455 after 18 to 24 hrs by agar dilution method; summary of the method: as §1

MIC [1]: 12.5 µg/mL (≈ 27.1 µM)
MIC [2]: 0.098 µg/mL (≈ 0.213 µM)
MIC [3]: 6.25 µg/mL (≈ 13.6 µM)
MIC [4]: 0.02 µg/mL (≈ 0.0434 µM)
MIC [5]: 0.02 µg/mL (≈ 0.0434 µM)
MIC [6]: 0.02 µg/mL (≈ 0.0434 µM)
MIC [7]: 6.25 µg/mL (≈ 13.6 µM)
MIC [8]: 0.049 µg/mL (≈ 0.106 µM)
MIC [9]: 0.098 µg/mL (≈ 0.213 µM)
MIC [10]: 0.049 µg/mL (≈ 0.106 µM)
MIC [11]: 0.049 µg/mL (≈ 0.106 µM)
MIC [12]: 0.098 µg/mL (≈ 0.213 µM)
MIC [13]: 12.5 µg/mL (≈ 27.1 µM)
MIC [14]: 3.12 µg/mL (≈ 6.78 µM)
Structure (SMILES): C[C@@H](O)C1C(=O)N2C(C(=O)O)=C(S[C@@H]3CN[C@H](CN4CCN(C)S4(=O)=O)C3)[C@H](C)C12 (some centres undefined)
